In ChEMBL document CHEMBL4513216, “Probing the Open Global Health Chemical Diversity Library for Multistage-Active Starting Points for Next-Generation Antimalarials” (ACS Infect Dis, 2020):

Assay: Toxicity liver stage against HepG2, at 10uM
Type: cell-based
Design: test concentration 10 uM, cell line HepG2-A16-CD81EGFP
Details: human, HepG2-A16-CD81EGFP cells; read-out: INHIBITION
Procedure, shortened: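 Uninfected HepG2-A16-CD81EGFP cells, 3 × 10^3 per well, 1536-well, plated on prespotted compound at 10 μM final, parasite-free screening media added to match infected plates; puromycin 10 μM positive, DMSO 0.5% negative; run in parallel with 48 h PbLuc assay at 37 °C, 5% CO2; viability by CellTiter-Glo luminescence, normalized to controls.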

SMILES | cytotoxicity at 10 µM [%]
CCCc1ccc(CN2CCN(C(=O)N(C)C)[C@@H]3CS(=O)(=O)C[C@@H]32)o1 | 8.69
Nc1ncccc1CN1CCOCC1CC(=O)NCc1ccccn1 (centres undefined) | 9.66
CCc1ccc(CNc2cc(N3CCCC3CO)ncn2)s1 (centres undefined) | -13
CN(Cc1nccn1C)C1CCN(CCc2ccccn2)CC1 | -8.78
Cn1ccc(C(=O)NCc2ccc(CN3CCCCC3)cc2)cc1=O | -12.4
OCC1(O)CCCN(Cc2ccc(-c3cc[nH]n3)s2)CC1 (centres undefined) | -141
CCn1ncc2c1CN(C(=O)c1ccc3c(c1)OCO3)CC2COC (centres undefined) | 8.7
COc1ccccc1CC1CCCN(C(=O)c2nccnc2N)C1 (centres undefined) | 5.79
CC(NC(=O)Nc1cccnc1N1CCCC1)c1ccncc1 (centres undefined) | -19.3
CNc1ccnc(N2CC[C@@](O)(C3CCOCC3)[C@H](C)C2)n1 | 8.64
CC(C)(CN1CCOCC1)CN1CCC(Cc2cccc(CO)c2)C1 (centres undefined) | -7.73
Cc1noc([C@@H]2C[C@H]3OCC[C@H]3N(S(=O)(=O)N(C)C)C2)n1 | -122
CCc1ncnc2c1CCN(Cc1nccs1)CC2 | 6.56
CCc1cnc(CN2C(=O)CC3(CCSC3)C2=O)o1 (centres undefined) | -9.36
COc1cc2[nH]c(C(=O)O)cc2c(OC)c1C | -1.51
O=C1O[C@@H]2CN(c3ccccn3)C[C@@H]2N1CCCc1ccc(F)cc1 | -2.88
CN(C)C(=O)C1SCCc2ccccc21 (centres undefined) | 1.81
CO[C@H]1C[C@@H](O)C12CCN(C(=O)CCCOc1ccccc1)CC2 | -2.22
CCc1noc(CCC(=O)N[C@@H]2CC[C@@H](n3ccnc3C)[C@@H]2O)n1 | -20.5
COCCC(=O)N1Cc2ccccc2OC2(CCOCC2)C1 | -2.53
O=C(O)C1(Cc2cccc(-c3ccc(F)c(F)c3)c2)CCOCC1 | -2.5
Cn1cc(N2CC3(CCN(Cc4ccsc4)CC3)OCC2=O)cn1 | -82.8

SMILES | cytotoxicity at 10 µM [%]
Cc1n[nH]c(C)c1CCC(=O)NCC1(O)CCN(c2ccccn2)C1 (centres undefined) | -1.08
Cc1ncsc1CCN(C)C(=O)c1ccc(Cn2cnnn2)cc1 | -9.17
COc1cc(C)ccc1OCc1nc(C(=O)N2CCCO2)co1 | -45.9
Cn1cnc(-c2nc(C(=O)NCCN3CCCC3)c3ccccn23)c1 | -109
COc1cccc2c1N(S(=O)(=O)c1cc(C(=O)O)cs1)CCC2 | -1.95
Cc1nn(C)c(Cl)c1C1CCCN1CC(=O)NCc1ccco1 (centres undefined) | 1.48
CC(=O)N1CCCC(C(=O)NCCc2nc(Cc3ccccc3)no2)C1 (centres undefined) | 3.81
CN1CCN(S(=O)(=O)N2CCCCC2CCc2ccc(O)cc2)CC1 (centres undefined) | -1.94
CN(C)[C@@H]1C[C@@H](CO)N(C(=O)Nc2ccc(SC(F)(F)F)cc2)C1 | -0.187
COCCn1nc(C(=O)N(C)Cc2cccnc2)ccc1=O | -144
Cc1[nH]c(=O)[nH]c(=O)c1CN1CCCC(CCc2c(F)cccc2F)C1 (centres undefined) | -7.32
CN(C)C[C@@H]1CCC[C@@H]2CN(c3nccc(C(F)(F)F)n3)C[C@@H]21 | -2.75
Cc1ccc(CC(NC(=O)Cn2cnnn2)c2ccccn2)cc1 (centres undefined) | 1.72
Nc1nc(C2CCN(C(=O)c3cnco3)CC2)cs1 | -3
CN(C)C(=O)[C@@]12CCO[C@@H]1CCN(Cc1ccc3c(c1)OCO3)C2 | 0.863
Cc1cc(C)nc(NC(C)Cc2cnccn2)n1 (centres undefined) | 1.54
COc1cccc(OC2CN(C(=O)c3c(C)noc3C)C2)c1 | 7.79
Cc1cc(C)n(CC2CCCN2CCc2ccncc2)n1 (centres undefined) | -15.5
CC(NC(=O)N1CCC(OCc2ccccc2)CC1)c1nncn1C (centres undefined) | -1.49
O=C(NCc1ccco1)[C@H]1C[C@H]2OCC[C@H]2N(C(=O)c2ccco2)C1 | 2.79
Cc1ccc(N2CCCC3(CCN(C(=O)C4CC4)C3)C2)nn1 (centres undefined) | -109
c1ccc(CN2C[C@@H]3OCCN(c4cccnc4)[C@@H]3C2)nc1 | -72.8

SMILES | cytotoxicity at 10 µM [%]
CCc1cc(N2C[C@H](C3CC3)[C@@H](N)C2)nc(N2CCCC2)n1 | 0.334
CC(C)CCS(=O)(=O)N1CCCC(c2nncn2C(C)C)C1 (centres undefined) | 5.04
OC(CN1CC(n2cccn2)C1)c1ccc2c(c1)OCCO2 (centres undefined) | -19
Cc1noc(C)c1CN1CCOCC12CCN(c1nccs1)CC2 | -104
COc1cccc(N2CCC(CNC(=O)N(C)Cc3ccco3)C2)c1 (centres undefined) | -130
O=S(=O)(NCC1(O)CCOc2ccccc21)c1ccc(Br)s1 (centres undefined) | 1.43
Cc1c(C(=O)N2CCNC(=O)C2)sc2nc[nH]c(=O)c12 | 0.709
CC(C)[C@@H]1CN(C(=O)NCc2ccco2)C[C@H]1NS(=O)(=O)N(C)C | 6.14
Cc1cnn(C2CCCN(C(=O)CCCNc3ncccn3)C2)c1 (centres undefined) | -3.27
CCCc1nnc(N(C)CC2CCCN(CC)C2)o1 (centres undefined) | -4.1
COc1cccc(OCC(=O)NCc2ccc3[nH]c(=O)[nH]c3c2)c1 | 2.59
C=c1occc1=C1NN=C2SC(C#N)C(N)=NN21 (centres undefined) | 0.331
N[C@H]1CN(S(=O)(=O)N2CCCCCC2)C[C@@H]1c1ccccc1 | 2.14
Cc1cc(C2CCC2)nc(N(C)Cc2ncccc2C)n1 | -0.392
Cc1nc2c(c(N3CCC(O)(Cn4ccnc4)CC3)n1)CCNCC2 | 1.37
O=C(CC(F)(F)F)N1CCc2[nH]nc(-c3ccc4c(c3)OCO4)c2C1 | -149
Cc1cc(C)nc(C2CCCN2c2ccnc(C)n2)n1 (centres undefined) | -16.4
c1cc(CN2C[C@@H]3OCCN(CC4CCCO4)[C@@H]3C2)cs1 (some centres undefined) | -76.9
CC(C)c1nc(C2CCCN2c2cnc3ccccc3n2)no1 (centres undefined) | -3.13
CCCN(Cc1nccn1C)C(=O)C(CC)Nc1cccc(OC)c1 (centres undefined) | 0.417
CC(C)c1ccc(CN2CCC3(CCCN(c4nncs4)C3)C2)cc1 (centres undefined) | -1.15
CCc1cnc(CN(C)C(=O)Nc2cnc3c(c2)c(C)nn3C)s1 | 2.37

SMILES | cytotoxicity at 10 µM [%]
c1cncc(COC[C@@H]2CCC[C@]23CNCCO3)c1 | -96.1
CC(C)(O)c1cc(CC2(NCC3CCCCC3)COC2)no1 | 0.0962
CCS(=O)(=O)CC(C)NC(=O)N(C)Cc1cc(Cl)cn1C (centres undefined) | -1.04
CN1CCCC(c2cccc(Cc3ccccc3Cl)n2)C1 (centres undefined) | 1.03
CC1CN(Cc2nccn2C)CCN1c1ccc2nncn2n1 (centres undefined) | -8.52
COCC(=O)NCC1CCC(c2ccnc3ncnn23)CC1 (centres undefined) | 1.36
CC(=O)NC(Cc1c[nH]c2cc(F)ccc12)C(=O)Nc1nncs1 (centres undefined) | 1.22
Cn1c(CN2CCCCCC2)cc(=O)c(O)c1CN1CCCC1 | 13.9
CCn1nc(C)cc1C(=O)N1CCOc2cc(C)ccc21 | 10.5
COc1ccc2c(c1)CC(NCc1cccc(NC(C)=O)c1)CC2 (centres undefined) | -39.2
COc1ccc(OC)c(C2c3c(n[nH]c3C)N=C3COC(=O)C32)c1 (centres undefined) | -11.3
Cc1cccc(CN(C)Cc2nc3c(cnn3C)c(=O)[nH]2)c1 | -8.08
Cc1cc(OCC(=O)N2CCCC(c3nccs3)C2)no1 (centres undefined) | 0.953
CC1c2ncc(COCC3CCCC3)n2CCN1S(=O)(=O)N(C)C (centres undefined) | 14.6
Cc1cn2c(n1)CCC(NC(=O)COCCOc1ccccc1)C2 (centres undefined) | -4.44
Cc1cccc(CNC(=O)N(CCCO)C2CCc3ccccc32)n1 (centres undefined) | -10.5
Cc1c(C2CCCN(C(=O)Cc3ccccn3)C2)n2c(nc1=O)CCC2 (centres undefined) | 8.39
CCc1nnc2n1CCN(C(=O)C(C)COCc1ccccc1)C2 (centres undefined) | -9.46
Cc1nc(C2CCN2c2ncccn2)cc(N(C)C)n1 (centres undefined) | -4.8
Cc1c(Br)cnn1C(C)C(=O)Nc1nncs1 (centres undefined) | -4.61
Cc1cccc(CN2CCC[C@@H]3CN(C(=O)c4ccco4)C[C@@H]32)n1 | -3.49
COc1cc(C)sc1C(=O)NCCC(=O)N(C)c1ccccc1 | -1.41

SMILES | cytotoxicity at 10 µM [%]
CC(C)c1ccc(OCCC(=O)N2CCCC(C(N)=O)C2)cc1 (centres undefined) | -11.7
O=C(NCCN1CCCCCC1=O)Nc1cccnc1-n1cccn1 | -1.73
CCCc1nc(N2CCCCC2)c2c(n1)c(C)nn2CC | 7.46
CNC(=O)c1nc2c(s1)CCN(C(=O)c1ccccc1)CC2 | 11.1
Cc1ccc(OCC(=O)NCc2ccccc2F)nc1 | -12
Cc1cccc2c1nc(COCC(=O)O)n2-c1cnc(N)cn1 | 0.238
Cc1cccnc1CCNC(=O)CC1C(=O)NCCN1CCC(C)C (centres undefined) | 9.01
COc1ccccc1S(=O)(=O)N1CCC2(CC1)OCCCC2O (centres undefined) | 0.0773
CC(C)c1noc(CN2CCCC2c2noc(C(C)C)n2)n1 (centres undefined) | -5.89
Cc1cc(-c2cnc(NC3CCCC3)nc2-c2ccoc2)on1 | -20.9
O=C(CCCn1cncn1)NC1(c2ccccc2)CCC1 | -11.5
CCN1CC[C@@H]2OC[C@H](C(=O)NCc3cccs3)C[C@@H]2C1 | -106
Cn1nccc1C(=O)N1CCC(c2ncc(Cl)cc2S(C)(=O)=O)CC1 | 7.91
Cc1nnc(N2CC[C@H]3C[C@H](C(=O)N4CCOCC4)O[C@H]3C2)s1 | -0.671
C[C@@H]1CN(CCOCc2ccccc2)CC[C@@]1(O)C1CCC1 | 1.4
CCC1=N[C@@]2(CC[C@@H]3CN(CC(=O)N(C)C)C[C@@H]32)C(=O)N1CC(C)C | 8.18
O=C(Cc1cn2ccsc2n1)N1CCCC(n2cccn2)C1 (centres undefined) | -13.6
O=C(c1cccs1)N1CCC2(CC1)CN(c1cncnc1)C(=O)CO2 | -67.7
CC(=O)N[C@@H]1CN(C(=O)c2ccncc2)C[C@H]1c1ccc(C)cc1 | 4.58
CCCN(CCC)C1(Cc2cc(-c3cccc(O)c3)on2)COC1 | -1.19
Cc1cncc(C(=O)N2CCNCC2C(=O)NCc2ccncc2)c1 (centres undefined) | -4
